ChEMBL document CHEMBL1138768, “A locally active antiinflammatory macrolide (MLD987) for inhalation therapy of asthma” (J Med Chem, 2004)

Columns and labels:
[1] = Inhibitory activity against IFN-gamma production (Anti-CD3 monoclonal antibody stimulated and cultured CD4 positive cells purified from human peripheral blood mononuclear cell); format: functional, cell-based
[2] = Inhibitory activity against IL-5 production (Anti-CD3 monoclonal antibody stimulated and cultured CD4 positive cells purified from human peripheral blood mononuclear cell); format: functional, cell-based
Rattus norvegicus [3] = species on record: Rattus norvegicus; assay: Intratracheal dose that inhibits by 50% the allergen OA-induced eosinophil influx in to the airway lumen of actively sensitized rats after -1h, +24h treatment schedule; format: functional; details: Trachea, inhaled or nasal
In short: (§1)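 Actively sensitized Brown-Norway rats challenged with ovalbumin (OA). Compound given intratracheally, orally or i.v. either 1 h or 6 h before challenge, with a second dose 24 h after challenge. Eosinophils counted in bronchoalveolar lavage fluid; ED50 is the dose inhibiting OA-induced eosinophil influx by 50%; n = 5–20 rats.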

Rattus norvegicus [4] = assay: Intravenous dose that inhibits by 50% the allergen OA-induced eosinophil influx in to the airway lumen of actively sensitized rats after -1h, +24h treatment schedule; format: functional; in short: as §1
[5] = Inhibitory activity against IL-2 receptor in human T-cell jurkat cell line stimulated by phytohemagglutininin and phorbol myristate acetate; format: cell-based
In short: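 Jurkat human T-cell line carrying an IL-2 reporter gene, stimulated with phytohemagglutinin plus phorbol myristate acetate. Values are mean IC50 ± SEM (n = 3–6) or the mean of two experiments.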

[6] = Inhibitory activity against calcineurin phosphatase; parameters: species or system Homo sapiens
Rattus norvegicus [7] = species on record: Rattus norvegicus; assay: Intratracheal dose that inhibits by 50% the allergen OA-induced eosinophil influx in to the airway lumen of actively sensitized rats after -6h, +24h treatment schedule; format: functional; details: Trachea, inhaled or nasal; in short: as §1
Rattus norvegicus [8] = assay: Oral dose that inhibits by 50% the allergen OA-induced eosinophil influx in to the airway lumen of actively sensitized rats after -6h, +24h treatment schedule; format: functional; in short: as §1
Rattus norvegicus [9] = assay: Oral dose that inhibits by 50% the allergen OA-induced eosinophil influx in to the airway lumen of actively sensitized rats after -1h, +24h treatment schedule; format: functional; in short: as §1
[10] = Inhibitory activity against PPD-induced proliferation of human peripheral blood mononuclear cell (HPBMNC); format: functional
In short: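 Human peripheral blood mononuclear cells isolated from blood, stimulated with PPD (M. tuberculosis purified protein derivative). Proliferation read after 5 days in medium with 20% fetal calf serum. Mean IC50 ± SEM (n = 3–6) or the mean of two experiments.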

Rattus norvegicus [11] = assay: Intravenous dose that inhibits by 50% the allergen OA-induced eosinophil influx in to the airway lumen of actively sensitized rats after -6h, +24h treatment schedule; format: functional; in short: as §1
PBMC = assay: Inhibitory activity against murine mixed lymphocyte reaction; details: Mus musculus

Row | IC50 [1] [pM] | IC50 [2] [pM] | IC50 [5] [pM] | Ki [6] [pM] | Compound | ED50 (Rattus norvegicus [3]) [mg/kg] | ED50 (Rattus norvegicus [4]) [mg/kg] | ED50 (Rattus norvegicus [7]) [mg/kg] | ED50 (Rattus norvegicus [8]) [mg/kg] | ED50 (Rattus norvegicus [9]) [mg/kg] | IC50 [10] [pM] | ED50 (Rattus norvegicus [11]) [mg/kg] | IC50 (PBMC) [pM]
1 | 320 | 120 |  |  | CCCC1O[C@@H]2C[C@H]3[C@@H]4CCC5=CC(=O)C=C[C@]5(C)[C@H]4[C@@H](O)C[C@]3(C)[C@]2(C(=O)CO)O1 (stereo not given in full) [BUDESONIDE] | 0.5 |  |  |  |  |  |  | 
2 | 60 | 60 | 190 | 35000 | C=CC[C@@H]1/C=C(\C)C[C@H](C)C[C@H](OC)[C@H]2O[C@@](O)(C(=O)C(=O)N3CCCC[C@H]3C(=O)O[C@H](/C(C)=C/[C@@H]3CC[C@@H](O)[C@H](OC)C3)[C@H](C)[C@@H](O)CC1=O)[C@H](C)C[C@@H]2OC [TACROLIMUS ANHYDROUS] | 0.3 | 0.3 | 0.3 | 3 | 10 | 180 | 0.3 | 290
